# What was measured:
# [1] = tested on: Erythrocyte; test: Anti-inflammatory activity in human RBC assessed as inhibition of hypotonic solution-induced hemolysis after 10 mins by spectrophotometric method; type: functional, cell-based
# In short: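 Heparinized blood from one healthy donor (no NSAIDs for 2 weeks), washed in 0.9% saline, made into 40% (v/v) RBC stock in 10 mM sodium phosphate/154 mM NaCl, pH 7.4. Stock mixed with hypotonic buffer (50 mM NaCl, 10 mM phosphate, pH 7.4) plus sample at 20–100 μg mL–1. Incubated at room temperature, centrifuged, supernatant absorbance at 540 nm, % haemolysis inhibition versus blank.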
# [2] = Inhibition of H+/K+-ATPase in sheep stomach parietal cells assessed as reduction in inorganic phosphate liberation using ATP as substrate measured after 10 to 15 mins; settings: Ovis aries
# In short: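 Enzyme came from sheep fundic mucosal scrapings, homogenized in sucrose/EGTA/Hepes-Tris buffer pH 7.4, then subcellular fractionation. Basal medium: 2 mmol L–1 ATP, 50 mmol L–1 Tris-HCl pH 7.5, with K+ and HCO3 stimulation. Reaction started with ATP, run at 37 °C and stopped with cold 20% TCA. Released Pi read by Fiske–Subbarow at 660 nm. Values are means of three determinations.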
Compound,IC50 [2] [µg/mL],IC50 [1] [µg/mL]
CCCCCC/C=N/Nc1nc2cccc(C)c2s1,72.1,82.2
Cc1cccc2nc(N/N=C/c3cccs3)sc12,30.4,28.7
CC/C=N/Nc1nc2cccc(C)c2s1,80.2,78.5
Cc1cccc2nc(N/N=C/c3cc4ccccc4[nH]3)sc12,28.1,30.2
Cc1cccc2nc(N/N=C/c3ccco3)sc12,38.3,50.1
Cc1cccc2nc(N/N=C/c3ccc[nH]3)sc12,42.6,46.2
Cc1cccc2nc(N/N=C/CC(C)C)sc12,82.2,90.7
Cc1cccc2nc(N/N=C\c3ccc(Br)cc3Br)sc12,66.1,10.1
Cc1cccc2nc(N/N=C\c3ccc(O)cc3O)sc12,14.1,58.2
Cc1cccc2nc(N/N=C\c3ccncc3)sc12,40.2,54.2
Cc1cccc2nc(N/N=C\c3ccc(Br)cc3)sc12,60.1,20.1
Cc1cccc2nc(N/N=C\c3ccc([N+](=O)[O-])cc3[N+](=O)[O-])sc12,80.6,12.7
Cc1cccc2nc(N/N=C\c3ccc([N+](=O)[O-])cc3)sc12,72.2,24.1
Cc1cccc2nc(N/N=C\c3cc(O)c(O)c(O)c3)sc12,8.99,68.6
Cc1cccc2nc(N/N=C\c3ccc(F)cc3F)sc12,70.6,16.1
Cc1cccc2nc(N/N=C\c3ccc(F)cc3)sc12,66.1,32.1
Cc1cccc2nc(N/N=C\c3ccc(Cl)cc3Cl)sc12,68.9,18.2
Cc1cccc2nc(N/N=C\c3ccc(O)c(Br)c3)sc12,48.1,52.4
COc1ccc2c(c1)c(CC(=O)O)c(C)n2C(=O)c1ccc(Cl)cc1 [INDOMETHACIN],–,40
COc1ccc2[nH]c([S+]([O-])Cc3ncc(C)c(OC)c3C)nc2c1 (configuration not stated) [OMEPRAZOLE],46.1,–

# Further lines, with some results ahead:
IC50 [2] [µg/mL],Compound,IC50 [1] [µg/mL]
84.1,Cc1cccc2nc(N/N=C\c3ccccc3)sc12,80.1
26.2,COc1ccc(/C=N\Nc2nc3cccc(C)c3s2)cc1O,56.2
42.1,COc1cc(/C=N\Nc2nc3cccc(C)c3s2)cc(Br)c1O,56.4
56.4,Cc1cccc2nc(N/N=C\c3ccc(Oc4ccccc4)cc3)sc12,60.9
34.2,Cc1ccc(/C=N\Nc2nc3cccc(C)c3s2)cc1,54.3
26.3,Cc1cccc2nc(N/N=C\c3ccc(O)cc3)sc12,60
20.4,COc1ccc(/C=N\Nc2nc3cccc(C)c3s2)c(OC)c1,68.1
54.4,COc1ccc(/C=N\Nc2nc3cccc(C)c3s2)cc1Br,58.6
68.2,Cc1cccc2nc(N/N=C\c3ccc(Cl)cc3)sc12,28.7
12.8,COc1cc(/C=N\Nc2nc3cccc(C)c3s2)cc(OC)c1OC,74.6
42.9,COc1cc(/C=N\Nc2nc3cccc(C)c3s2)ccc1OCc1ccccc1,66.2
30.4,COc1ccc(/C=N\Nc2nc3cccc(C)c3s2)cc1,72.7

# — ChEMBL document CHEMBL4261521, “Synthesis of benzo[d]thiazole-hydrazone analogues: molecular docking and SAR studies of potential H+/K+ ATPase inhibitors and anti-inflammatory agents” (Medchemcomm, 2017)
